Test results as given in ChEMBL document CHEMBL1765020, “Synthesis and structure-affinity relationships of novel dibenzylideneacetone derivatives as probes for β-amyloid plaques” (J Med Chem, 2011).
The source made the active and inactive calls. No cut-off for these calls is given here.

Key:
Liver [1] = assay: Biodistribution in ddY mouse liver at 10 uCi/100 uL, iv after 15 mins by gamma counting; type: ADME, organism-based; settings: in vivo, 0.25 h
Brain [2] = assay: Ratio of drug uptake in ddY mouse brain at 10 uCi/100 uL, iv after 2 mins to drug uptake in ddY mouse brain at 10 uCi/100 uL, iv after 60 mins; type: ADME, organism-based; settings: in vivo
Procedure, shortened: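 Normal female ddY mice (5 weeks, about 20 g) received the radiotracer iv, with groups of 4 per time point. At 2 and 60 min, brain and other organs were excised and weighed and counted in a γ-counter. %ID/g wet tissue was taken against diluted injectate aliquots. The ratio is brain %ID/g at 2 min divided by brain %ID/g at 60 min.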

Bone [3] = assay: Biodistribution in ddY mouse bone at 10 uCi/100 uL, iv after 30 mins by gamma counting; type: ADME, organism-based, Bone element; settings: in vivo, 0.5 h
Procedure, shortened: (§1)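 Normal female ddY mice (5 weeks, about 20 g; n = 4 per group) received radiotracer iv. Organs were removed and weighed at 2–120 min and counted in a γ-counter. Percent dose per gram of wet tissue was calculated against diluted aliquots of the injected material and reported as mean ± SD.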

Heart [4] = assay: Biodistribution in ddY mouse heart at 10 uCi/100 uL, iv after 30 mins by gamma counting; type: ADME, organism-based; settings: in vivo, 0.5 h; procedure, shortened: as §1
Brain [5] = assay: Biodistribution in ddY mouse brain at 10 uCi/100 uL, iv after 2 mins by gamma counting; type: ADME, organism-based; settings: in vivo; procedure, shortened: as §1
Liver [6] = assay: Biodistribution in ddY mouse liver at 10 uCi/100 uL, iv after 30 mins by gamma counting; type: ADME, organism-based; settings: in vivo, 0.5 h
Kidney [7] = assay: Biodistribution in ddY mouse kidney at 10 uCi/100 uL, iv after 2 mins by gamma counting; type: ADME, organism-based; settings: in vivo
Stomach [8] = assay: Biodistribution in ddY mouse stomach at 10 uCi/100 uL, iv after 2 mins by gamma counting; type: ADME, organism-based; settings: in vivo
Brain [9] = assay: Biodistribution in ddY mouse brain at 10 uCi/100 uL, iv after 60 mins by gamma counting; type: ADME, organism-based; settings: in vivo, 1 h; procedure, shortened: as §1
Bone [10] = assay: Biodistribution in ddY mouse bone at 10 uCi/100 uL, iv after 15 mins by gamma counting; type: ADME, organism-based, Bone element; settings: in vivo, 0.25 h; procedure, shortened: as §1
Bone [11] = assay: Biodistribution in ddY mouse bone at 10 uCi/100 uL, iv after 2 mins by gamma counting; type: ADME, organism-based, Bone element; settings: in vivo; procedure, shortened: as §1
Stomach [12] = assay: Biodistribution in ddY mouse stomach at 10 uCi/100 uL, iv after 60 mins by gamma counting; type: ADME, organism-based; settings: in vivo, 1 h
Kidney [13] = assay: Biodistribution in ddY mouse kidney at 10 uCi/100 uL, iv after 60 mins by gamma counting; type: ADME, organism-based; settings: in vivo, 1 h
Lung [14] = assay: Biodistribution in ddY mouse lung at 10 uCi/100 uL, iv after 2 mins by gamma counting; type: ADME, organism-based; settings: in vivo
Intestine [15] = assay: Biodistribution in ddY mouse intestine at 10 uCi/100 uL, iv after 2 mins by gamma counting; type: ADME, organism-based; settings: in vivo; procedure, shortened: as §1
Blood [16] = assay: Biodistribution in ddY mouse blood at 10 uCi/100 uL, iv after 2 mins by gamma counting; type: ADME, organism-based; settings: in vivo; procedure, shortened: as §1
Blood [17] = assay: Biodistribution in ddY mouse blood at 10 uCi/100 uL, iv after 15 mins by gamma counting; type: ADME, organism-based; settings: in vivo, 0.25 h; procedure, shortened: as §1
Blood [18] = assay: Biodistribution in ddY mouse blood at 10 uCi/100 uL, iv after 60 mins by gamma counting; type: ADME, organism-based; settings: in vivo, 1 h; procedure, shortened: as §1
Intestine [19] = assay: Biodistribution in ddY mouse intestine at 10 uCi/100 uL, iv after 30 mins by gamma counting; type: ADME, organism-based; settings: in vivo, 0.5 h; procedure, shortened: as §1
Kidney [20] = assay: Biodistribution in ddY mouse kidney at 10 uCi/100 uL, iv after 15 mins by gamma counting; type: ADME, organism-based; settings: in vivo, 0.25 h
Lung [21] = assay: Biodistribution in ddY mouse lung at 10 uCi/100 uL, iv after 15 mins by gamma counting; type: ADME, organism-based; settings: in vivo, 0.25 h
Liver [22] = assay: Biodistribution in ddY mouse liver at 10 uCi/100 uL, iv after 2 mins by gamma counting; type: ADME, organism-based; settings: in vivo
Heart [23] = assay: Biodistribution in ddY mouse heart at 10 uCi/100 uL, iv after 60 mins by gamma counting; type: ADME, organism-based; settings: in vivo, 1 h; procedure, shortened: as §1
[24] = Partition coefficient, log D of the compound; type: physicochemical; settings: octanol/water
Procedure, shortened: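 Radiotracer partitioned between n-octanol and PBS: vortexed 3 min at room temperature, centrifuged 5 min at 3000 rpm. Weighed samples of the octanol (100 μL) and buffer (500 μL) layers were counted. log D is the log of the ratio of counts per gram, octanol versus PBS.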

Blood [25] = assay: Biodistribution in ddY mouse blood at 10 uCi/100 uL, iv after 30 mins by gamma counting; type: ADME, organism-based; settings: in vivo, 0.5 h; procedure, shortened: as §1
Stomach [26] = assay: Biodistribution in ddY mouse stomach at 10 uCi/100 uL, iv after 15 mins by gamma counting; type: ADME, organism-based; settings: in vivo, 0.25 h
Spleen [27] = assay: Biodistribution in ddY mouse spleen at 10 uCi/100 uL, iv after 60 mins by gamma counting; type: ADME, organism-based; settings: in vivo, 1 h
Heart [28] = assay: Biodistribution in ddY mouse heart at 10 uCi/100 uL, iv after 2 mins by gamma counting; type: ADME, organism-based; settings: in vivo; procedure, shortened: as §1
Heart [29] = assay: Biodistribution in ddY mouse heart at 10 uCi/100 uL, iv after 15 mins by gamma counting; type: ADME, organism-based; settings: in vivo, 0.25 h; procedure, shortened: as §1
Liver [30] = assay: Biodistribution in ddY mouse liver at 10 uCi/100 uL, iv after 60 mins by gamma counting; type: ADME, organism-based; settings: in vivo, 1 h
Spleen [31] = assay: Biodistribution in ddY mouse spleen at 10 uCi/100 uL, iv after 15 mins by gamma counting; type: ADME, organism-based; settings: in vivo, 0.25 h
Spleen [32] = assay: Biodistribution in ddY mouse spleen at 10 uCi/100 uL, iv after 2 mins by gamma counting; type: ADME, organism-based; settings: in vivo
Stomach [33] = assay: Biodistribution in ddY mouse stomach at 10 uCi/100 uL, iv after 30 mins by gamma counting; type: ADME, organism-based; settings: in vivo, 0.5 h
Brain [34] = assay: Biodistribution in ddY mouse brain at 10 uCi/100 uL, iv after 15 mins by gamma counting; type: ADME, organism-based; settings: in vivo, 0.25 h; procedure, shortened: as §1
Brain [35] = assay: Biodistribution in ddY mouse brain at 10 uCi/100 uL, iv after 30 mins by gamma counting; type: ADME, organism-based; settings: in vivo, 0.5 h; procedure, shortened: as §1
Bone [36] = assay: Biodistribution in ddY mouse bone at 10 uCi/100 uL, iv after 60 mins by gamma counting; type: ADME, organism-based, Bone element; settings: in vivo, 1 h; procedure, shortened: as §1
Spleen [37] = assay: Biodistribution in ddY mouse spleen at 10 uCi/100 uL, iv after 30 mins by gamma counting; type: ADME, organism-based; settings: in vivo, 0.5 h
Kidney [38] = assay: Biodistribution in ddY mouse kidney at 10 uCi/100 uL, iv after 30 mins by gamma counting; type: ADME, organism-based; settings: in vivo, 0.5 h
Intestine [39] = assay: Biodistribution in ddY mouse intestine at 10 uCi/100 uL, iv after 60 mins by gamma counting; type: ADME, organism-based; settings: in vivo, 1 h; procedure, shortened: as §1
Lung [40] = assay: Biodistribution in ddY mouse lung at 10 uCi/100 uL, iv after 30 mins by gamma counting; type: ADME, organism-based; settings: in vivo, 0.5 h
Lung [41] = assay: Biodistribution in ddY mouse lung at 10 uCi/100 uL, iv after 60 mins by gamma counting; type: ADME, organism-based; settings: in vivo, 1 h
Intestine [42] = assay: Biodistribution in ddY mouse intestine at 10 uCi/100 uL, iv after 15 mins by gamma counting; type: ADME, organism-based; settings: in vivo, 0.25 h; procedure, shortened: as §1
[43] = biological target: Amyloid-beta precursor protein (Homo sapiens) (UniProt P05067); assay: Binding affinity to amyloid beta (1 to 42) aggregate in cortex of Alzheimer disease patient brain by immunohistochemical staining using amyloid beta antibody BC05; settings: tested as the 125I-labelled form
Procedure, shortened: (§2)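 Plaque presence and location in the AD patient temporal-lobe sections were confirmed by immunohistochemistry with monoclonal anti-Aβ1-42 antibody BC05.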

[44] = biological target: Amyloid-beta precursor protein (Homo sapiens) (UniProt P05067); assay: Binding affinity to amyloid beta (1 to 42) aggregate in white matter of Alzheimer disease patient brain by autoradiography; type: tissue-based; settings: tested as the 125I-labelled form
Procedure, shortened: (§3)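 Human postmortem temporal-lobe paraffin sections were used: AD patient and normal control (person). They were deparaffinized (xylene, graded ethanol), held 30 min in PBS 0.2 M pH 7.4, incubated 1 h at room temperature with radiotracer (5 μCi/100 μL), washed 3 min in 40% ethanol, rinsed, dried and exposed to an imaging plate overnight.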

[45] = biological target: Amyloid-beta precursor protein (Homo sapiens) (UniProt P05067); assay: Binding affinity to amyloid beta (1 to 42) aggregate in cortex of Alzheimer disease patient brain by autoradiography; settings: tested as the 125I-labelled form; procedure, shortened: as §3
[46] = Displacement of [125I]IMPY from amyloid beta (1 to 42) aggregate after 2 hrs by gamma counting
Procedure, shortened: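 Competition binding in 1 mL PBS (0.2 M, pH 7.4). Aggregated Aβ1-42 fibrils (60 nM final) with [125I]IMPY and inhibitor at 10^-5 to 10^-10 M, added in ethanol. Nonspecific binding was defined with 1 μM IMPY. Incubated 2 h at 37 °C with shaking, then vacuum-filtered through glass fibre filters and the bound fraction gamma-counted. IC50 was converted to Ki by Cheng-Prusoff; triplicate, mean ± SD.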

[47] = biological target: Amyloid-beta precursor protein (Homo sapiens) (UniProt P05067); assay: Binding affinity to amyloid beta (1 to 42) aggregate in white matter of Alzheimer disease patient brain by immunohistochemical staining using amyloid beta antibody BC05; type: tissue-based; settings: tested as the 125I-labelled form; procedure, shortened: as §2

Amyloid-beta precursor protein (Homo sapiens), sequence (P05067 whole entry): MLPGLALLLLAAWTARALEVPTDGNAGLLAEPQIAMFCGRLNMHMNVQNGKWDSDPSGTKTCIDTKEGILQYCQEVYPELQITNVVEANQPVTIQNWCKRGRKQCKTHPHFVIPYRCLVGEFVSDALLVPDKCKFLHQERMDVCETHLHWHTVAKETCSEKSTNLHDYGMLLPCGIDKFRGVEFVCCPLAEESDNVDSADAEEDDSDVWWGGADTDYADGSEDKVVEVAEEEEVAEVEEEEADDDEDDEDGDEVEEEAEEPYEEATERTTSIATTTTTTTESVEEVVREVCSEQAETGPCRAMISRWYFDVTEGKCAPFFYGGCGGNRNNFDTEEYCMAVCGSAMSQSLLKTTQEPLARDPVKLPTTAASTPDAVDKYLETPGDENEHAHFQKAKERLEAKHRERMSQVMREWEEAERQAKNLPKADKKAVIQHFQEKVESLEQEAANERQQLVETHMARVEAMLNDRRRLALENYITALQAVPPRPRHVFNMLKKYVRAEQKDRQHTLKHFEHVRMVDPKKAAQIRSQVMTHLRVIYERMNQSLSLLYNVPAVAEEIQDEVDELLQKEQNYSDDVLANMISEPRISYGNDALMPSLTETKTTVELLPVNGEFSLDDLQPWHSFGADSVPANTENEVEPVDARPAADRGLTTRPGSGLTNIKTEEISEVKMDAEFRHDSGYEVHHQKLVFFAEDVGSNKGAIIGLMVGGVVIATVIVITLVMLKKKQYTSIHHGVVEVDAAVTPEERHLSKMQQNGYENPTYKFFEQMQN

CNc1ccc(/C=C/C(=O)/C=C/c2ccc(OCCOCCOCC[18F])cc2)cc1
Drug uptake (Liver [1]): 30.09 % ID/g
Ratio (Brain [2]): 4.06
Drug uptake (Bone [3]): 2.94 % ID/g
Drug uptake (Heart [4]): 5.44 % ID/g
Drug uptake (Brain [5]): 5.15 % ID/g
Drug uptake (Liver [6]): 19.24 % ID/g
Drug uptake (Kidney [7]): 16.48 % ID/g
Drug uptake (Stomach [8]): 3.26 % ID/organ
Drug uptake (Brain [9]): 1.27 % ID/g
Drug uptake (Bone [10]): 2.93 % ID/g
Drug uptake (Bone [11]): 2.97 % ID/g
Drug uptake (Stomach [12]): 1.28 % ID/organ
Drug uptake (Kidney [13]): 9.43 % ID/g
Drug uptake (Lung [14]): 12.19 % ID/g
Drug uptake (Intestine [15]): 6.58 % ID/g
Drug uptake (Blood [16]): 7.44 % ID/g
Drug uptake (Blood [17]): 7.99 % ID/g
Drug uptake (Blood [18]): 3.59 % ID/g
Drug uptake (Intestine [19]): 24.34 % ID/g
Drug uptake (Kidney [20]): 14.15 % ID/g
Drug uptake (Lung [21]): 11.77 % ID/g
Drug uptake (Liver [22]): 24.15 % ID/g
Drug uptake (Heart [23]): 5.14 % ID/g
logD [24]: 3.08
Drug uptake (Blood [25]): 4.68 % ID/g
Drug uptake (Stomach [26]): 2.61 % ID/organ
Drug uptake (Spleen [27]): 5.35 % ID/g
Drug uptake (Heart [28]): 10.55 % ID/g
Drug uptake (Heart [29]): 7.64 % ID/g
Drug uptake (Liver [30]): 14.07 % ID/g
Drug uptake (Spleen [31]): 6.62 % ID/g
Drug uptake (Spleen [32]): 5.39 % ID/g
Drug uptake (Stomach [33]): 1.93 % ID/organ
Drug uptake (Brain [34]): 1.89 % ID/g
Drug uptake (Brain [35]): 1.35 % ID/g
Drug uptake (Bone [36]): 2.54 % ID/g
Drug uptake (Spleen [37]): 5.44 % ID/g
Drug uptake (Kidney [38]): 11.51 % ID/g
Drug uptake (Intestine [39]): 26.26 % ID/g
Drug uptake (Lung [40]): 7.43 % ID/g
Drug uptake (Lung [41]): 5.44 % ID/g
Drug uptake (Intestine [42]): 12.82 % ID/g

CN(C)c1ccc(/C=C/C(=O)/C=C/c2ccc(I)cc2)cc1
Activity [43]: Active
Activity [44]: Active
Activity [45]: Active
Ki [46]: 0.9 nM
Activity [47]: Active

CNc1ccc(/C=C/C(=O)/C=C/c2ccc(I)cc2)cc1
Activity [43]: Active
Activity [44]: Active
Activity [45]: Active
Ki [46]: 2.8 nM
Activity [47]: Active
